Laboratory results taken from article PMC3240942 (Molecular cell, 2011).
Changes are numbered by the printed parent chain. One block for each molecule: values may come before it. Where no end group is shown, it is not given here.

Legend:
Sirt1 [1] = molecular target: T1, Sirt1 (Mus musculus, UniProt Q923E4); details: 2007, cited from earlier work; for reported Sirt1 activation: ref Howitz et al., 2003, Milne et al.
T1 sequence (Q923E4 1-737): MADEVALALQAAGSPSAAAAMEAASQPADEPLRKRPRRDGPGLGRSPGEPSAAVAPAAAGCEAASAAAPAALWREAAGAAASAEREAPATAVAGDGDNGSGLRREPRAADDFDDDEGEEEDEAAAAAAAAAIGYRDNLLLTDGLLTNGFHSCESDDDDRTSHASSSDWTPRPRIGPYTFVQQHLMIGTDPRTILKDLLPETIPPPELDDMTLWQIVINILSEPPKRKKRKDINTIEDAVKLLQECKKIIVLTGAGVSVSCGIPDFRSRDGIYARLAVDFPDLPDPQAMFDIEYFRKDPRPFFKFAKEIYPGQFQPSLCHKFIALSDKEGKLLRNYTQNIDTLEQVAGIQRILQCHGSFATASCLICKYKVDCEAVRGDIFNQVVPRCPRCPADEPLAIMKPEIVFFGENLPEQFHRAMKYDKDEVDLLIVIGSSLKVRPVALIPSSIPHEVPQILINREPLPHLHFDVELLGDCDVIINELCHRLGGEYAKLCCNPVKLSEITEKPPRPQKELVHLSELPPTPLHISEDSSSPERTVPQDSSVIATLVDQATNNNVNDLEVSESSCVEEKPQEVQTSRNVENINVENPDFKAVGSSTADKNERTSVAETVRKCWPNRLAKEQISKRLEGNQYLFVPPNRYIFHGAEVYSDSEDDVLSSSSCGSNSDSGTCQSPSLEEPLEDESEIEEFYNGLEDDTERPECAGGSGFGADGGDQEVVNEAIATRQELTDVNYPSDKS

Sirt1 [2] = molecular target: T1, Sirt1; assay: Lineweaver-Burk kinetics of Sirt1; type: biochemical; details: Sirt1 substrate/cofactor, under our reaction conditions
Outline: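 His-Sirt1 (2 μg) was pre-incubated 5 min at room temperature in HEPES pH 7.0 buffer with mutant ESA peptide at 0, 60, 120 or 240 μM. Ac-K16 H4 fluorogenic dipeptide was varied at 500 μM NAD+, or NAD+ was varied at 100 μM substrate. Reactions ran 25 min at 37 °C and were stopped with nicotinamide developer; ex 355/em 460 nm, no-NAD+ blank subtracted. Triplicates. Kis/Kii came from a double-reciprocal noncompetitive model fit, Km from the same analysis, kcat from a Michaelis–Menten fit.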

Ac-H4 peptide = assay: Pull-down with streptavidin-immobilized Ac-H4 peptide; type: binding
Outline: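 Biotinylated peptide (mutant ESA or acetyl-H4) was bound to streptavidin agarose for 1 h at room temperature, washed, and held in PBS/1% Triton X-100. Beads (30 μl) took 2 μg GST-fused or His-tagged protein for 2 h at room temperature. Beads were washed with PBS/1% Triton/200 mM NaCl and eluted in β-ME SDS buffer at 95 °C for 10 min. Blots ran on 4–12% SDS-PAGE; biotin-only beads were the control.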

[3] = test system: Lys 382 acetylated-p53 (Ac-p53); assay: Deacetylation of Lys 382 acetylated-p53 by recombinant WT/mutant Sirt1; type: biochemical, mouse Sirt1; details: recombinant Sirt1 2 μg, acetylated GST-p53 0.2 μg, 0.5 mM NAD+, pH 7.0, 37 °C; immunoblot
Outline: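 Recombinant His-tagged WT or C-terminally truncated/point-mutant mouse Sirt1 (2 μg) incubated with acetylated GST-p53 (0.2 μg) and 0.5 mM NAD+ in 50 mM HEPES pH 7.0, 1 mM DTT, 10 mM MgCl2, 200 mM NaCl plus protease/phosphatase inhibitors. Reactions ran at 37 °C for indicated times and were stopped with SDS sample buffer. Read-out: immunoblot with acetyl-K382 p53 antibody; loading checked by Coomassie, Ponceau S or Western blot.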

GST-Ac-p53 = assay: Pull-down of Sirt1 / core fragments with GST-Ac-p53; type: binding; details: in vitro pull-down
Outline: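 In vitro pull-downs with GST-Ac-p53 or GST alone as negative control. Recombinant Flag-tagged full-length or ΔESA (a.a. 631-655 deleted) Sirt1 pulled down with anti-Flag, bound GST-Ac-p53 detected by GST immunoblot, and Sirt1 shown by Coomassie. Alternatively, core (a.a. 184-510) or Core-ESA with GST-Ac-p53 (2 μg each) in GST pull-down, bound core detected by Sirt1 immunoblot.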

Flag-p65 (NF-κB) = assay: Co-immunoprecipitation of Sirt1 with Flag-p65 in Hela cells; type: cell-based; details: V5-tagged Sirt1
Outline: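 Transient co-transfection of HeLa cells with Flag-NF-κB p65 plus V5-tagged full-length or ΔESA Sirt1. p65 was pulled down with anti-Flag, and bound Sirt1 was detected by anti-V5 immunoblot alongside input levels.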

[4] = molecular target: T2, Sirt1 deacetylase core (Core, a.a. 184-510) (mouse, UniProt Q923E4 184-510); assay: pull-down
T2 sequence (looked up): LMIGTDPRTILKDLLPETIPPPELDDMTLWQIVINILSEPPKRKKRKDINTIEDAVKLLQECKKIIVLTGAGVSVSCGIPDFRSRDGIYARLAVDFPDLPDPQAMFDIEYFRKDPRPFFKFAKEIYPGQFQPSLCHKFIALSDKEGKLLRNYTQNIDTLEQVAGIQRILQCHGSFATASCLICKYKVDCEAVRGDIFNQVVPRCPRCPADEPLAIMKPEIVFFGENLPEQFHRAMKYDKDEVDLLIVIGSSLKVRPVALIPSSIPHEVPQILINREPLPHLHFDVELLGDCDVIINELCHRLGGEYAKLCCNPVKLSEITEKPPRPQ

[5] = molecular target: T3, Sirt1 fragment F1b (the Sirtuin domain, a.a. 236-490) (mouse, UniProt Q923E4 236-490); assay: pull-down
T3 sequence (looked up): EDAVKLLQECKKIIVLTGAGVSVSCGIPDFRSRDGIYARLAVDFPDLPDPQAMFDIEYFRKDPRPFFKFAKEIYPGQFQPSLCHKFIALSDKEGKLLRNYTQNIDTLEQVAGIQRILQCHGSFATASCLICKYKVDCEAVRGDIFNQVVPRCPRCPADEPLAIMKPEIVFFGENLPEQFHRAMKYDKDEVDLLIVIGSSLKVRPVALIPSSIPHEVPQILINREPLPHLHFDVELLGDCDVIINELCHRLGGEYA

Molecule: O=C(Nc1ccccc1-c1cn2c(CN3CCNCC3)csc2n1)c1cnc2ccccc2n1 [SRT1720, reference compound]
reported Sirt1 activation (Sirt1 [1]): reported to activate Sirt1

Molecule: Oc1ccc(/C=C/c2cc(O)cc(O)c2)cc1 [resveratrol, reference compound]
reported Sirt1 activation (Sirt1 [1]): reported to activate Sirt1

B1: AROS: Active Regulator of Sirt1 (protein, UniProt Q86WX3 1-136, looked up)
Active regulator of SIRT1: MSAALLRRGLELLAASEAPRDPPGQAKPRGAPVKRPRKTKAIQAQKLRNSAKGKVPKSALDEYRKRECRDHLRVNLKFLTRTRSTVAESVSQQILRQNRGRKACDRPVAKTKKKKAEGTVFTEEDFQKFQQEYFGS
effect on Sirt1 activity (Sirt1 [1]; binds to N-terminal domain of Sirt1, ref Kim et al.): activates its activity

B2: Core-ESA: ESA region attached to the deacetylase core (protein)
chain: LMIGTDPRTILKDLLPETIPPPELDDMTLWQIVINILSEPPKRKKRKDINTIEDAVKLLQECKKIIVLTGAGVSVSCGIPDFRSRDGIYARLAVDFPDLPDPQAMFDIEYFRKDPRPFFKFAKEIYPGQFQPSLCHKFIALSDKEGKLLRNYTQNIDTLEQVAGIQRILQCHGSFATASCLICKYKVDCEAVRGDIFNQVVPRCPRCPADEPLAIMKPEIVFFGENLPEQFHRAMKYDKDEVDLLIVIGSSLKVRPVALIPSSIPHEVPQILINREPLPHLHFDVELLGDCDVIINELCHRLGGEYAKLCCNPVKLSEITEKPPRPQQYLFVPPNRYIFHGAEVYSDSEDDV
modifications: left off: His tag, end not stated, kept
deacetylase activity against Ac-p53 [3]: restored deacetylase activity | binding to GST-Ac-p53 (GST-Ac-p53): increases the deacetylase core-Ac-p53 interaction | binding to Ac-H4 peptide (Ac-H4 peptide): increases the deacetylase core-Ac-H4 interaction

B3: Core-GPDR: GPDR-mutated ESA region attached to the Core (protein)
chain: B2 chain with G341P, D347R
binding to Ac-H4 peptide (Ac-H4 peptide): interacted poorly with the Ac-H4 peptide

B4: deacetylase core: a.a. 184-510 of Sirt1 (protein)
chain: T2 sequence (looked up)
modifications: left off: His tag, end not stated, kept
deacetylase activity against Ac-p53 [3]: no catalytic activity

More lines, main results first:

Km (Sirt1 [2]): 203 µM
Molecule: NC(=O)c1ccc[n+]([C@@H]2O[C@H](COP(=O)([O-])OP(=O)(O)OC[C@H]3O[C@@H](n4cnc5c(N)ncnc54)[C@H](O)[C@@H]3O)[C@@H](O)[C@H]2O)c1 [NAD^+, reference compound]

binding to Ac-H4 peptide (Ac-H4 peptide): not to either GST-ESA or GST alone
Molecule: GST-ESA: ESA fused to GST (QYLFVPPNRYIFHGAEVYSDSEDDV; also: fused to GST, end not given here)

binding to Ac-H4 peptide (Ac-H4 peptide): Ac-H4 peptide bound to full-length Sirt1
B5: WT Sirt1: wild-type full-length Sirt1 (protein)
chain: T1 sequence (Q923E4 1-737)
modifications: left off: His tag, end not stated, kept
co-immunoprecipitation with Flag-p65 (Flag-p65 (NF-κB)): readily co-immunoprecipitated with Flag-p65

binding result [4]: binds | binding result [5]: binds
Molecule: QYLFVPPNRYIFHGAEVYSDSEDDV (peptide, UniProt Q923E4 631-655, looked up, also: biotin-tagged, position not given here) [ESA peptide (biotin-tagged peptide of the region essential for Sirt1 activity, a.a. 631-655)]
